Here are results for 24 compounds from ChEMBL document CHEMBL1148614, “Synthesis and evaluation of 2-anilino-3-phenylsulfonyl-6-methylpyridines as corticotropin-releasing factor1 receptor ligands” (Bioorg Med Chem Lett, 2006).

For data set [1], the target named is T1, Corticotropin-releasing factor receptor 1 (Rattus norvegicus, UniProt P35353).
T1 sequence (P35353 whole entry): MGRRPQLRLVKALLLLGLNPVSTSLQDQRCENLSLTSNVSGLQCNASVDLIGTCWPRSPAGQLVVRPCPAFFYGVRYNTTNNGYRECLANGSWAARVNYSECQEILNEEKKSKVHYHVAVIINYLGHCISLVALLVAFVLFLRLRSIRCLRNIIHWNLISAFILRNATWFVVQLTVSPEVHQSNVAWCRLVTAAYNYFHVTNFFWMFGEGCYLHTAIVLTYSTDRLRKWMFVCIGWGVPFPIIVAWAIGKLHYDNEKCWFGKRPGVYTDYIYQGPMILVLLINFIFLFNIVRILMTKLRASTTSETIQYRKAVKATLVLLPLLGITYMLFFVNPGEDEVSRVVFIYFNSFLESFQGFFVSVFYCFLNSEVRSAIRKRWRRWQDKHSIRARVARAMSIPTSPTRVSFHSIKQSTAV
In words: Displacement of [125I]Tyr-o-CRF from CRF1 receptor in rat frontal cortex homogenates. The data set is classed as tissue-based.

Data set [2] in a line: Half life in Sprague-Dawley rat at 0.5 mg/kg, iv. The data set is classed as ADME, organism-based. As to conditions: in vivo. The arrangement: dose 0.5 mg/kg, route intravenous.
The test system of the next data set is Rattus norvegicus. As to the kind of experiment: Volume of distribution in Sprague-Dawley rat at 0.5 mg/kg, iv. The data set is classed as ADME, organism-based. The arrangement: dose 0.5 mg/kg, route intravenous. As to conditions: in vivo.
Data set [3] is described as follows: AUC in Sprague-Dawley rat at 2.0 mg/kg, po. As to conditions: plasma. Further details: dose 2 mg/kg, route oral. The data set is classed as ADME, organism-based. An outline of the steps:
(§1)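 Cassette dosing in Sprague–Dawley rats (n = 3 per route). Oral dose 2 mg/kg, with plasma sampled at 0, 0.5, 1, 2, 4, 6, 8 and 24 h. Plasma drug levels measured by LC/MS/MS.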

Data set [4] is described as follows: Cmax in Sprague-Dawley rat at 2.0 mg/kg, po. Further details: dose 2 mg/kg, route oral. As to conditions: in vivo. The data set is classed as ADME, organism-based. An outline of the steps: as §1
Data set [5] in a line: Clearance in Sprague-Dawley rat at 0.5 mg/kg, iv. The data set is classed as ADME, organism-based. Further details: dose 0.5 mg/kg, route intravenous. As to conditions: in vivo.
Data set [6] can be described thus: Bioavailability in Sprague-Dawley rat at 2.0 mg/kg, po. The data set is classed as ADME, organism-based. As to conditions: in vivo. The essentials: as §1

For the compound `COc1cccc(S(=O)(=O)c2ccc(C)nc2Nc2c(C)cc(C)cc2C)c1`, the inhibition constant (Ki) in data set [1] is 0.249 µM. Still for that read-out and setting: next, `Cc1cc(C)c(Nc2nc(C)ccc2S(=O)(=O)c2cccc(OCc3ccccc3)c2)c(C)c1`: 0.132 µM; `COc1cc(COc2ccc(S(=O)(=O)c3ccc(C)nc3Nc3c(C)cc(C)cc3C)cc2)cc(OC)c1`: 0.034 µM. On the same count and under the same terms, the figure for `Cc1cc(C)c(Nc2nc(C)ccc2S(=O)(=O)c2ccc(OC(F)(F)F)cc2)c(C)c1` is 0.268 µM; for `Cc1cc(C)c(Nc2nc(C)ccc2S(=O)(=O)c2ccc(OCCCCC#N)cc2)c(C)c1` it is 0.395 µM; for `Cc1cc(C)c(Nc2nc(C)ccc2S(=O)(=O)c2ccc(CO)cc2)c(C)c1` it is 1.08 µM. On the same count and under the same terms, the figure for `Cc1ccc(S(=O)(=O)c2c(C)cc(C)nc2Nc2c(C)cc(C)cc2C)cc1` is 1.78 µM; for `COc1ccc(S(=O)(=O)c2ccc(C)nc2Nc2c(C)cc(C)cc2C)cc1` it is 0.198 µM. In turn, `C=CCOc1ccc(S(=O)(=O)c2ccc(C)nc2Nc2c(C)cc(C)cc2C)cc1` had a Ki in data set [1] of 0.119 µM. For the compound `Cc1cccc(S(=O)(=O)c2c(C)cc(C)nc2Nc2c(C)cc(C)cc2C)c1`, affinity in data set [1] was put at a Ki of 5.17 µM.

Turning to `CCc1ccc(S(=O)(=O)c2ccc(C)nc2Nc2c(C)cc(C)cc2C)cc1`, in data set [1], the inhibition constant (Ki) came to 0.052 µM. The compound also showed a half-life in data set [2] of 5.1 h. Further, in the data set on Rattus norvegicus, the volume of distribution (Vss) was 25 L/kg. Besides, the AUC in data set [3] is 0.347 µM·h. The compound further came in with a Cmax in data set [4] of 72 nM. Further, the clearance in data set [5] was 86.7 mL/min/kg. In data set [6], this compound yielded a bioavailability of 35%. With `Cc1cc(C)c(Nc2nc(C)ccc2S(=O)(=O)c2ccc(OCc3cccc(C#N)c3)cc2)c(C)c1`, the Ki in data set [1] is 0.075 µM. Same read-out and setting: next, `COc1cccc(COc2ccc(S(=O)(=O)c3ccc(C)nc3Nc3c(C)cc(C)cc3C)cc2)c1`: 0.058 µM. `Cc1cc(C)c(Nc2nc(C)ccc2S(=O)(=O)c2ccc(OCc3ccc(C#N)cc3)cc2)c(C)c1`: the affinity in data set [1] corresponds to a Ki of 0.157 µM.

The compound `Cc1ccc(S(=O)(=O)c2ccc(C)nc2Nc2c(C)cc(C)cc2C)cc1` yielded a Ki in data set [1] of 0.145 µM. The same measure, in the same setting: next, `Cc1cc(C)c(Nc2nc(C)ccc2S(=O)(=O)Cc2ccc(Cl)cc2)c(C)c1`: 0.857 µM; `Cc1cc(C)c(Nc2nc(C)cc(C)c2S(=O)(=O)c2ccccc2C)c(C)c1`: greater than 10 µM.

For `Cc1cc(C)c(Nc2nc(C)ccc2S(=O)(=O)c2ccc(OCCCC#N)cc2)c(C)c1`, the affinity in data set [1] corresponds to a Ki of 0.635 µM. For `COc1ccccc1COc1ccc(S(=O)(=O)c2ccc(C)nc2Nc2c(C)cc(C)cc2C)cc1`, the Ki in data set [1] is 0.017 µM. Moreover, the half-life in data set [2] was 3.5 h. Besides, the distribution volume (Vss) in the data set with Rattus norvegicus was found to be 8 L/kg. The AUC in data set [3] was determined as 0.176 µM·h. Further, in data set [4], the highest level (Cmax) was 48 nM. The compound further showed a clearance in data set [5] of 58.3 mL/min/kg. Besides, in data set [6], the bioavailability is 16%. `Cc1cc(C)c(Nc2nc(C)cc(C)c2S(=O)(=O)c2ccccc2)c(C)c1` came in with a Ki in data set [1] greater than 10 µM.

In data set [1], `Cc1ccc(S(=O)(=O)c2ccc(Nc3c(C)cc(C)cc3C)nc2C)cc1` gave a Ki greater than 10 µM.

With `Cc1cc(C)c(Nc2nc(C)ccc2S(=O)(=O)c2ccc(OCc3ccccn3)cc2)c(C)c1`, the affinity in data set [1], expressed as Ki, was 0.25 µM. For `Cc1cc(C)c(Nc2nc(C)ccc2S(=O)(=O)c2ccc(OCc3ccccc3)cc2)c(C)c1`, the affinity in data set [1], expressed as Ki, was 0.032 µM. The half-life in data set [2] is 3 h. Moreover, in the data set on Rattus norvegicus, the Vss stood at 10 L/kg. This compound also returned an AUC in data set [3] of 0.167 µM·h. Besides, the Cmax in data set [4] worked out at 42 nM. Besides, in data set [5], the clearance is 78.3 mL/min/kg. In data set [6], the bioavailability was 18%. Consider `COC(=O)c1cccc(COc2ccc(S(=O)(=O)c3ccc(C)nc3Nc3c(C)cc(C)cc3C)cc2)c1`, for which the inhibitory constant (Ki) in data set [1] was determined as 0.049 µM.

By Ki is commonly meant a dissociation constant, usually derived from enzyme kinetics or from competition with a known ligand. By half-life is commonly meant the time needed for the level to fall by half in the phase considered. A low value points to fast loss. What is called Vss is a proportionality between amount in the body and measured concentration, not a real space. By AUC is commonly meant concentration integrated over time. Usually Cmax stands for the highest concentration seen after dosing. For orientation: clearance means a measure of how efficiently the substance is removed, as volume per time. Low readings indicate a low capacity for elimination, high ones a high capacity for elimination. Broadly, the bioavailability is the share of a dose that reaches the circulation, judged against a reference dose that is usually intravenous. A higher bioavailability goes with good availability.
